Screening results: PubChem BioAssay, SRMLSC
Many of the other results were omitted from the sample, so hits are more common in it than they were.
H69AR inhibit: blocks growth of human H69AR lung tumor cells; H69AR lung tumor viability, ATP luminescence, 72 h; active compounds read low; viability, % at 10 µM; 85,000 tested, 6% active;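 active = viability at or below 40%; inactive = viability above 40%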;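 also: multidrug resistant small cell line overexpressing MRP-1 efflux transporter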
HUVEC inhibit: human endothelial cell proliferation inhibition; HUVEC proliferation, CellTiter-Glo luminescence, 72 h; active compounds read low; viability, % at 10 µM (by protocol); 86,000 tested, 1.1% active; AID 648;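 active = viability at or below 30%; inactive = viability above 30%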
HCT116 bCat-KO: beta-catenin-lacking colon tumor cell growth suppression; HCT116 beta-catenin knockout viability, CellTiter-Glo, 60 h; active compounds read low; viability, % at 10 µM; 140,000 tested, 1.5% active;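 active = viability at or under a set limit, the compound median less 4 SD, cut at about 6% in these data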
PTEN del growth: PTEN-deleted cell growth suppression. HCT116 PTEN-null viability, CellTiter-Glo, 60 h; active compounds read low. viability, % at 10 µM. 140,000 tested, 1.2% active. AID 827;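 active = viability at or below a set limit, 4 SD under the median of all tested compounds, cut at about 3.7% in these data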;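 also: PTEN knockout HCT116 line with beta catenin targeted HCT116 as companion control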
Fibroblast inh: blocks proliferation of human lung fibroblasts. LL 47 human lung fibroblast viability, ATP luminescence; active compounds read low. 85,000 tested, 1.1% active. viability, % at 10 µM. AID 719;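 active = viability at or below 50% in the single dose screen; inactive = viability above 50%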;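 also: compound exposure lasted 72 h before the ATP readout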
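material = human LL 47 lung fibroblast cells | dosing = compounds added from tenfold dosing solution, 0.1% DMSO final | timing = overnight cell rest, 72 h compound treatment at 37 °C | measured by = CellTiter-Glo luminescence measuring cellular ATP | evaluation = % viability versus median cells-only luminescence | control set = cell-only wells, no compound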
A number is an active result; 0 = inactive; - = no result given.

SMILES	H69AR inhibit	HUVEC inhibit	HCT116 bCat-KO	PTEN del growth	Fibroblast inh
CCc1cccc(CC)c1NC(=O)CSc1nc2ccc(N3C(=O)C4C(C3=O)[C@H]3C=C[C@@H]4C3)cc2s1 (stereo not given in full)	-	-	0	0	-
CCNc1nc(NCC)nc(SCCOc2ccc(C)cc2)n1	-	-	0	0	-
COC(=O)c1cc(OC)c(OC)cc1NC(=O)c1ccc(OC)c(OC)c1	0	0	0	0	0
CN(CC(=O)Nc1nc2ccccc2s1)S(=O)(=O)c1ccc(Br)cc1	0	0	0	0	0
COc1cc2c(C(=O)N3CCN(c4ccccc4C)CC3)c(C)oc2cc1Br	-	-	0	0	-
O=S(=O)(Nc1cccc2cn[nH]c12)c1ccc(F)cc1	0	0	0	0	0
O=C(NC(=Nc1nc2ccccc2o1)NC(=O)c1ccccc1)c1ccccc1	-	-	0	0	-
COc1cc(/C=c2\s/c(=C(/C#N)C(=O)N3CCCC3)n(-c3ccccc3)c2=O)ccc1O	10	12	0	0	0
O=C1c2ccccc2C(=O)N1n1c(=O)[nH]c2ccccc2c1=O	0	0	0	0	0
Cc1ccc(NC2=Nc3ccccc3N3C2=Nc2c(c(C)nn2-c2ccccc2)C3c2ccc(O)c(O)c2)cc1 (stereo not given)	16	15	1.2	1.1	37
N#Cc1cc2sc3nnc(-c4ccncc4)n3c2cc1C#N	28.9	0	0	0	45.5
COc1ccc2cc3cc(C(=O)Nc4ccccc4N4CCN(C)CC4)oc3nc2c1	29.3	3.6	2.1	1.5	27.6
COc1cc(OC)c2nc(C)c3c(c2c1)N(c1ccc(O)cc1)CC3	-	-	4.5	0	-
CCCCCCn1c(COc2ccccc2F)nnc1SCC(=O)N1c2ccccc2NC(=O)C1(C)C	0.8	0	1.2	1.1	0
Cc1cc(Cl)ccc1OCC(=O)NCCOc1nc(N2CCOCC2)nc(N2CCOCC2)n1	-	-	0	0	-
CC1(C)Cc2ccccc2-c2nnc(SCC(=O)N3CCN(c4ccccc4)CC3)n21	0	0	0	0	0
CCOC(=O)c1c(C)[nH]c(C(=O)CSc2nnc(-c3cccs3)n2Cc2ccccc2)c1C	4.9	0	0	0	0
COC(=O)c1ccc(NC(=O)CN(Cc2ccc(Cl)cc2)S(C)(=O)=O)cc1	0	0	0	0	0
CC1CCCCN1C(=S)NCCc1ccccc1 (stereo not given)	-	-	0	0	-
O=C(NCc1ccco1)c1cc2n(n1)C(C(F)(F)F)CC(c1ccc(Br)cc1)N2 (stereo not given)	0	0	0	0	0
CCCc1cc2c(=O)c(-c3ccc4c(c3)OCCO4)coc2cc1OC(=O)c1ccco1	40	0	0	0	0
CC1Oc2ccccc2N(CC(=O)N(Cc2ccccc2)Cc2ccccn2)C1=O (stereo not given)	0	0	0	0	0
Cc1cc(C(=O)N2CCN(c3ncccn3)CC2)cs1	0	0	0	0	0
COc1ccc(OC)c(/C=N/c2oc(-c3ccco3)c(-c3ccco3)c2C#N)c1	0	0	3.5	0	0
Cc1cccc(N2CCN(C(=S)NCc3ccco3)CC2)c1C	-	-	0	0	-
SMILES	H69AR inhibit	HUVEC inhibit	HCT116 bCat-KO	PTEN del growth	Fibroblast inh
COC(=O)CSc1snnc1-c1ccc(Cl)cc1Cl	0	0	0	0	0
O=C1N(Nc2ccccc2)C(c2ccc(Br)cc2)C12CCCC2 (stereo not given)	0	0	0	0	0
CCN(CC)S(=O)(=O)c1ccc2oc(C(=O)NCc3ccc(F)cc3)c(C)c2c1	33.2	0	0	0	0
CCNC(=O)c1c(NC(=O)C2COc3ccccc3O2)sc2c1CCCC2 (stereo not given)	0	0	0	0	0
O=C(O)c1ccccc1SC1CC(=O)N(C2CCCCC2)C1=O (stereo not given)	36	0	0	0	0
CC(C)(C)c1cccc(/C=N/O)c1O	0	0	0	-	0
C=CC(=O)N1c2ccccc2Sc2ccc(NC(=O)OCC)cc21	26.1	0	0	0	0
COCCCNC(=O)C(=O)NCCCOC(C)C	-	-	0	0	-
Cc1ccc(CO/N=C\Cc2snc(Sc3ncc(C(F)(F)F)cc3Cl)c2C#N)cc1	0	0	0	0	0
CCOC(=O)C1CCCN(C(=O)Cn2cnc3c2c(=O)n(C)c(=O)n3C)C1 (stereo not given)	0	0	0	0	0
c1ccc(-c2noc(-c3ccc4c(c3)OCO4)n2)nc1	23	29	0	0	0
O=C1c2ccccc2C2=Nc3ccccc3SC(c3cccc(F)c3)C12 (stereo not given)	-	-	2.2	3.5	-
CCOC(=O)C(C)Oc1cccc2c(=O)n(CC(=O)Nc3ccc4c(c3)OCCO4)ccc12 (stereo not given)	0	0	0	0	0
O=C(COc1ncnc2sccc12)N1CCN(S(=O)(=O)c2ccc(Cl)cc2)CC1	0	0	0	0	0
CCn1nc(C)c(NC(=O)CCSc2nc(-c3ccco3)cc(C(F)(F)F)n2)c1C	0	0	0	0	0
Cc1ccc(C(=O)Oc2coc(CSc3nnc(NC(=O)C4CC4)s3)cc2=O)cc1C	-	-	0	0	-
Cc1cc(C)nc(NC(=O)/C=C/c2ccc3c(c2)OCO3)c1	-	-	0	0	-
CC(C)CCn1c(-c2nonc2N)nc2ccccc21	10.8	0	0	0	0
O=C(CNC(=O)c1ccc(Br)o1)Nc1cccc(-c2cnc3ccccc3n2)c1	25	0	0	0	0
CC(C)(C)Nc1nc(OCC(F)(F)F)nc(OCC(F)(F)F)n1	0	0	0	0	0
CCN(CC)S(=O)(=O)c1cccc(-c2nnc(SC(C)C(=O)NCCC3=CCCCC3)o2)c1 (stereo not given)	33.2	0	0	0	0
OC(CN1c2ccccc2Sc2ccccc21)Cn1nnc2ccccc21 (stereo not given)	25	0	0	2.5	0
N#Cc1c(Cl)nc(N/N=C/c2ccccc2)c(Cl)c1Cl	-	-	2.8	1.6	-
Cc1ccc(C2(C)NC(=O)N(CC(=O)Nc3cc(S(=O)(=O)N4CCOCC4)ccc3C)C2=O)cc1 (stereo not given)	-	-	0	0	-
CN=C1CC(SC)=C1c1ccc(C)cc1	38.5	0	0	0	33.3
SMILES	H69AR inhibit	HUVEC inhibit	HCT116 bCat-KO	PTEN del growth	Fibroblast inh
CC(C)CC(NC(=O)OC(C)(C)C)C(=O)NC(C(=O)NC(C)C(N)=O)C(C)C (stereo not given)	0	0	0	0	0
c1ccc(CCc2ccccc2-c2nc(-c3cccnc3)no2)cc1	0	0	0	0	0
COc1ccc(-c2c[n+]3c4n2CCCCC4=C(c2ccccc2)C3)cc1	0	0	3.8	3.5	36
CCCN1C(=O)c2ccc(C(=O)NC3CCCCC3)cc2C1=O	0	0	0	0	0
COc1ccc(C(=O)c2ccc(N(C)C)cc2)c(OC)c1	-	-	0	0	-
O=C(c1cccs1)N1CCN(C(=O)C(c2ccccc2)c2ccccc2)CC1	0	0	0	0	0
CC(C)(C)NC(=O)CSc1ncnc2c1nnn2Cc1ccccc1Cl	3.0	0	4.1	3.2	0
CCOC(=O)Cn1c(=O)oc2cc(S(=O)(=O)Nc3cc(OCC)ccc3OCC)ccc21	0	0	0	0	0
CN(CC(=O)Nc1nc2ccccc2s1)S(=O)(=O)c1ccc(Cl)cc1	36.2	0	0	0	0
CCOC(=O)N1CCN(S(=O)(=O)c2ccc(C(=O)Nc3nc4ccccc4s3)cc2)CC1	13.2	0	0	0	0
CCCCNc1ccc(S(=O)(=O)c2cccc([N+](=O)[O-])c2)cc1[N+](=O)[O-]	-	-	0	0	-
CCOc1ccccc1N1CCN(C/C=C/c2ccc(N(C)C)cc2)CC1	0	0	0	0	0
